Values after ≈ are worked out from the molar mass of the structure shown. Active and inactive are the calls of the source.
Experiments:
Mus musculus [1] = assay: Toxicity in PS mouse allografted with mouse P388 cells assessed as change in body weight at 6.2 ug/kg relative to control; format: organism-based; conditions: in vivo, 0.0062 mg/kg
Procedure, shortened: (§1)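 P388 (PS) leukemia in mice, 6 mice per dose group. Weight change is the difference in grams between treated and control animals. Survivors are recorded on toxicity day, normally 4 days after the first injection.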

Mus musculus [2] = assay: Toxicity in PS mouse allografted with mouse P388 cells assessed as change in body weight at 12.5 ug/kg relative to control; format: organism-based; conditions: in vivo, 0.0125 mg/kg; procedure, shortened: as §1
Mus musculus [3] = assay: Toxicity in PS mouse allografted with mouse P388 cells assessed as survival at 12.5 ug/kg after 4 days; format: organism-based; conditions: in vivo, 0.0125 mg/kg, 96 h
Procedure, shortened: (§2)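 PS (P388) leukemic mice, six started per dose group. Toxicity scored as survivors on the toxicity day over the number of mice started. The toxicity day is normally 4 days after the first injection.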

Mus musculus [4] = assay: Toxicity in PS mouse allografted with mouse P388 cells assessed as survival at 100 ug/kg after 4 days; format: organism-based; conditions: in vivo, 0.1 mg/kg, 96 h; procedure, shortened: as §2
Tubulin (Homo sapiens) = Tubulin (Homo sapiens) (UniProt P68371+Q9H4B7+P0DPH7+P68366+Q13509+Q71U36+P04350+Q3ZCM7+P07437+P68363+Q9BQE3+Q6PEY2+Q13885+Q9BVA1+Q9BUF5); assay: Inhibition of brain tubulin polymerization (unknown origin) at 37 degC by spectrophotometry
Mus musculus [5] = assay: Toxicity in PS mouse allografted with mouse P388 cells assessed as survival at 3.1 ug/kg after 4 days; format: organism-based; conditions: in vivo, 0.0031 mg/kg, 96 h; procedure, shortened: as §2
Mus musculus [6] = assay: Toxicity in PS mouse allografted with mouse P388 cells assessed as survival at 25 ug/kg after 4 days; format: organism-based; conditions: in vivo, 0.025 mg/kg, 96 h; procedure, shortened: as §2
P388 [7] = assay: Antitumor activity against mouse P388 cells allografted in PS mouse assessed as median survival time at 12.5 ug/kg relative to control; format: functional
Procedure, shortened: (§3)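 P388 leukemia (PS) in mice, six mice started per dose group. Read-out is T/C: median survival time of the treated group divided by that of the untreated control group, expressed as a percent. The NIH protocol counts a compound as active when T/C > 125%.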

P388 [8] = assay: Antitumor activity against mouse P388 cells allografted in PS mouse assessed as median survival time at 50 ug/kg relative to control; format: functional; procedure, shortened: as §3
P388 [9] = assay: Antitumor activity against mouse P388 cells allografted in PS mouse assessed as median survival time at 400 ug/kg relative to control; format: functional; procedure, shortened: as §3
Mus musculus [10] = assay: Toxicity in PS mouse allografted with mouse P388 cells assessed as change in body weight at 100 ug/kg relative to control; format: organism-based; conditions: in vivo, 0.1 mg/kg; procedure, shortened: as §1
Mus musculus [11] = assay: Toxicity in PS mouse allografted with mouse P388 cells assessed as survival at 200 ug/kg after 4 days; format: organism-based; conditions: in vivo, 0.2 mg/kg, 96 h; procedure, shortened: as §2
P388 [12] = assay: Antitumor activity against mouse P388 cells allografted in PS mouse assessed as median survival time at 6.2 ug/kg relative to control; format: functional; procedure, shortened: as §3
KB = assay: Cytotoxicity against human KB cells; format: functional; conditions: read-out: ED50 (the source's name)
P388 [13] = assay: Antitumor activity against mouse P388 cells allografted in PS mouse assessed as median survival time at 200 ug/kg relative to control; format: functional; procedure, shortened: as §3
Paracentrotus lividus = assay: Antimitotic activity against sea urchin eggs assessed as drug level causing inhibition of mitosis; format: functional; conditions: Egg
P388 [14] = assay: Antitumor activity against mouse P388 cells allografted in PS mouse assessed as median survival time at 25 ug/kg relative to control; format: functional; procedure, shortened: as §3
Mus musculus [15] = assay: Toxicity in PS mouse allografted with mouse P388 cells assessed as change in body weight at 50 ug/kg relative to control; format: organism-based; conditions: in vivo, 0.05 mg/kg; procedure, shortened: as §1
Mus musculus [16] = assay: Toxicity in PS mouse allografted with mouse P388 cells assessed as survival at 6.2 ug/kg after 4 days; format: organism-based; conditions: in vivo, 0.0062 mg/kg, 96 h; procedure, shortened: as §2
Mus musculus [17] = assay: Toxicity in PS mouse allografted with mouse P388 cells assessed as change in body weight at 25 ug/kg relative to control; format: organism-based; conditions: in vivo, 0.025 mg/kg; procedure, shortened: as §1
P388 [18] = assay: Antitumor activity against mouse P388 cells allografted in PS mouse assessed as median survival time at 100 ug/kg relative to control; format: functional; procedure, shortened: as §3
P388 [19] = assay: Antitumor activity against mouse P388 cells allografted in PS mouse assessed as median survival time at 3.1 ug/kg relative to control; format: functional; procedure, shortened: as §3
Mus musculus [20] = assay: Toxicity in PS mouse allografted with mouse P388 cells assessed as survival at 400 ug/kg after 4 days; format: organism-based; conditions: in vivo, 0.4 mg/kg, 96 h; procedure, shortened: as §2
Mus musculus [21] = assay: Toxicity in PS mouse allografted with mouse P388 cells assessed as change in body weight at 3.1 ug/kg relative to control; format: organism-based; conditions: in vivo, 0.0031 mg/kg; procedure, shortened: as §1
Mus musculus [22] = assay: Toxicity in PS mouse allografted with mouse P388 cells assessed as survival at 50 ug/kg after 4 days; format: organism-based; conditions: in vivo, 0.05 mg/kg, 96 h; procedure, shortened: as §2
Mus musculus [23] = assay: Toxicity in PS mouse allografted with mouse P388 cells assessed as change in body weight at 400 ug/kg relative to control; format: organism-based; conditions: in vivo, 0.4 mg/kg; procedure, shortened: as §1
Mus musculus [24] = assay: Toxicity in PS mouse allografted with mouse P388 cells assessed as change in body weight at 200 ug/kg relative to control; format: organism-based; conditions: in vivo, 0.2 mg/kg; procedure, shortened: as §1
P388 [25] = assay: Antitumor activity against mouse P388 cells allografted in PS mouse assessed as median survival time at 1.6 ug/kg relative to control; format: functional; procedure, shortened: as §3
Mus musculus [26] = assay: Toxicity in PS mouse allografted with mouse P388 cells assessed as survival at 1.6 ug/kg after 4 days; format: organism-based; conditions: in vivo, 0.0016 mg/kg, 96 h; procedure, shortened: as §2
Mus musculus [27] = assay: Toxicity in PS mouse allografted with mouse P388 cells assessed as change in body weight at 0.4 ug/kg relative to control; format: organism-based; conditions: in vivo, 0.0004 mg/kg
Procedure, shortened: (§4)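 PS (P388 leukemia) mice, six per dose group. Toxicity read as the difference in grams between the weights of treated and control animals.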

Mus musculus [28] = assay: Toxicity in PS mouse allografted with mouse P388 cells assessed as change in body weight at 1.6 ug/kg relative to control; format: organism-based; conditions: in vivo, 0.0016 mg/kg; procedure, shortened: as §1
Mus musculus [29] = assay: Toxicity in PS mouse allografted with mouse P388 cells assessed as change in body weight at 0.8 ug/kg relative to control; format: organism-based; conditions: in vivo, 0.0008 mg/kg; procedure, shortened: as §4
Mus musculus [30] = assay: Toxicity in PS mouse allografted with mouse P388 cells assessed as survival at 0.2 ug/kg after 4 days; format: organism-based; conditions: in vivo, 0.0002 mg/kg, 96 h; procedure, shortened: as §2
P388 [31] = assay: Antitumor activity against mouse P388 cells allografted in PS mouse assessed as median survival time at 0.4 ug/kg relative to control; format: functional; procedure, shortened: as §3
Mus musculus [32] = assay: Toxicity in PS mouse allografted with mouse P388 cells assessed as survival at 0.4 ug/kg after 4 days; format: organism-based; conditions: in vivo, 0.0004 mg/kg, 96 h; procedure, shortened: as §2
Mus musculus [33] = assay: Toxicity in PS mouse allografted with mouse P388 cells assessed as survival at 0.8 ug/kg after 4 days; format: organism-based; conditions: in vivo, 0.0008 mg/kg, 96 h; procedure, shortened: as §2
Mus musculus [34] = assay: Toxicity in PS mouse allografted with mouse P388 cells assessed as change in body weight at 0.2 ug/kg relative to control; format: organism-based; conditions: in vivo, 0.0002 mg/kg; procedure, shortened: as §4
P388 [35] = assay: Antitumor activity against mouse P388 cells allografted in PS mouse assessed as median survival time at 0.8 ug/kg relative to control; format: functional; procedure, shortened: as §3
P388 [36] = assay: Antitumor activity against mouse P388 cells allografted in PS mouse assessed as median survival time at 0.2 ug/kg relative to control; format: functional; procedure, shortened: as §3

SMILES	Activity (Mus musculus [1])	Activity (Mus musculus [2])	Activity (Mus musculus [3])	Activity (Mus musculus [4])	inhibition (Tubulin (Homo sapiens))	Activity (Mus musculus [5])	Activity (Mus musculus [6])	T/C (P388 [7])	T/C (P388 [8])	Activity (Mus musculus [10])	T/C (P388 [12])	EC50 (KB)	Activity (Paracentrotus lividus)	T/C (P388 [14])	Activity (Mus musculus [15])	Activity (Mus musculus [16])	Activity (Mus musculus [17])	T/C (P388 [18])	T/C (P388 [19])	Activity (Mus musculus [21])	also measured
COc1cc2cc(c1Cl)N(C)C(=O)CC(O)C1(C)OC1C(C)C1CC(O)(NC(=O)O1)C(OC)/C=C/C=C(\C)C2 (stereo not given) [MAYTANSINOL]	0.5 g	1.5 g	Non-toxic	Non-toxic	Active	Non-toxic	Non-toxic	102%	112%	1.2 g	102%	0.19 µg/mL (≈ 0.336 µM)	1 ×10⁻⁵ mol/L	94%	-0.4 g	Non-toxic	0.5 g	105%	102%	0.9 g	T/C (P388 [9]): 102%; Activity (Mus musculus [11]): Non-toxic; T/C (P388 [13]): 112%; Activity (Mus musculus [20]): Non-toxic; Activity (Mus musculus [22]): Non-toxic; Activity (Mus musculus [23]): -2.6 g; Activity (Mus musculus [24]): -1.8 g
COc1cc2cc(c1Cl)NC(=O)/C=C/[C@]1(C)O[C@H]1[C@H](C)[C@@H]1C[C@@](O)(NC(=O)O1)[C@H](OC)/C=C/C=C(\C)C2	0.4 g	-0.5 g	Non-toxic	Non-toxic	Active	Non-toxic	Non-toxic	110%	110%	1.2 g	115%	0.019 µg/mL (≈ 0.0356 µM)	1 µM	110%	-0.3 g	Non-toxic	-0.5 g	95%	115%	-0.2 g	T/C (P388 [25]): 100%; Activity (Mus musculus [26]): Non-toxic; Activity (Mus musculus [27]): 0.1 g; Activity (Mus musculus [28]): 0 g; Activity (Mus musculus [29]): -0.1 g; Activity (Mus musculus [30]): Non-toxic; T/C (P388 [31]): 100%; Activity (Mus musculus [32]): Non-toxic; Activity (Mus musculus [33]): Non-toxic; Activity (Mus musculus [34]): 1 g; T/C (P388 [35]): 90%; T/C (P388 [36]): 100%; Activity (Mus musculus [22]): Non-toxic
COc1cc2cc(c1Cl)N(C)C(=O)C[C@H](OC(=O)[C@H](C)N(C)C(=O)C(C)C)[C@]1(C)O[C@H]1[C@H](C)[C@@H]1C[C@@](OC)(NC(=O)O1)[C@H](OC)/C=C/C=C(\C)C2	-0.6 g	-2.1 g	Non-toxic	Non-toxic	Active	Non-toxic	Non-toxic	99%	99%	-1 g	100%	0.00016 µg/mL (≈ 0.000218 µM)	1 ×10⁻⁸ mol/L	96%	-2 g	Non-toxic	-0.5 g	99%	99%	-1.1 g	T/C (P388 [25]): 101%; Activity (Mus musculus [26]): Non-toxic; Activity (Mus musculus [28]): -1.8 g; T/C (P388 [9]): 136%; Activity (Mus musculus [11]): Non-toxic; T/C (P388 [13]): 100%; Activity (Mus musculus [20]): Non-toxic; Activity (Mus musculus [22]): Non-toxic; Activity (Mus musculus [23]): -3 g; Activity (Mus musculus [24]): -0.9 g
